Compound activity (PubChem BioAssay)
A selection: hits, their analogues and other compounds. The true share with any hit is near 2%.
Plk1 PBD FP = blocks phosphopeptide binding to human Plk1 polo box domain; 97,000 tested, 0.13% active; Plk1 PBD phosphopeptide binding, fluorescence polarization; inhibition, %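 (tested at about 20 µM)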; in the data active = inhibition above about 34%, passing the limit was not always enough
PTPN22 inh 2 = blocks human PTPN22 phosphatase activity | recombinant LYP catalytic domain, DiFMUP fluorescence | 96,000 tested, 0.21% active | Q9Y2R2 | inhibition, % at 2 µM;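 active = inhibition at 2 µM at or above a set limit, the screen mean plus 3 SD, cut at about 24% in these data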
PLK1 kinase inh = blocks human PLK1 kinase activity; inhibition, % at 10 µM; P53350; AID 619; 97,000 tested, 0.53% active; recombinant PLK1 kinase, TR-FRET peptide phosphorylation;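 active = inhibition of 50% or more in the single-concentration screen; inactive = inhibition below 50%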
PTPN22 act = LYP (human) phosphatase activation; 96,000 tested, 0.11% active; recombinant LYP, DiFMUP fluorescence; 0 = plate median, 100 = signal doubled; AID 697; activation, % at 2 µM;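 active = activation at 2 µM above a set limit, the mean plus 5 SD, cut at about 37% in these data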
HIV Rev-RRE inh = HIV Rev-RRE protein-RNA interaction inhibition; P05866; Rev peptide-RRE RNA binding, FRET; inhibition, % at 8 µM; 97,000 tested, 0.79% active; AID 704;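 active = inhibition above the screen-wide mean plus 3 SD, cut at about 35% in these data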
Target sequence (P05866 whole entry, looked up): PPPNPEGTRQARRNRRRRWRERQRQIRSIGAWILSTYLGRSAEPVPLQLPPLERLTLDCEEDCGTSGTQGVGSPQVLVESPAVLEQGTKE
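Probe or stimulus: fluorescein-Rev peptide as binding partner; assay system: Cy5-tagged RRE RNA duplex with fluorescein-tagged Rev peptide; timing: 5 min compound–RNA preincubation, then 15 min with peptide, 25 °C; medium: HEPES pH 7.5 buffer with KCl, MgCl2, NaCl and EDTA; signal: fluorescein-to-Cy5 FRET, 480 nm excitation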
EphB4 antag = blocks human EphB4 binding to ephrin-B2. EphB4 LBD / TNYL-RAW-Alexa532 peptide, fluorescence polarization. 97,000 tested, 0.15% active. inhibition, % at 7 µM;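 active = inhibition above the screen-wide mean inhibition plus 3 SD, cut at about 15% in these data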
Hits are given with their value; [ ] = remark or other dose.

What do the screens show for `O=C(O)CC1C(=O)NCCN1CCCc1ccccc1` (stereo not given)?
Plk1 PBD FP: inactive; PTPN22 inh 2: inactive; PLK1 kinase inh: inactive; PTPN22 act: inactive; HIV Rev-RRE inh: inactive; EphB4 antag: inactive

How did CCn1c(CNC(=O)Cc2ccc(OC)cc2)nnc1SCC(=O)Nc1nccs1 do in these assays?
Plk1 PBD FP: inactive; PTPN22 inh 2: inactive; PLK1 kinase inh: inactive; PTPN22 act: inactive; HIV Rev-RRE inh: inactive; EphB4 antag: inactive

Results for Cn1c2ccc(Cl)cc2c2nc3ccccc3nc21 ?
Plk1 PBD FP: inactive; PLK1 kinase inh: 67; HIV Rev-RRE inh: inactive; EphB4 antag: inactive

What do the screens show for `Cc1cc(C(C#N)c2ccccc2)n2ncnc2n1` (stereo not given)?
Plk1 PBD FP: inactive; PTPN22 inh 2: inactive; PLK1 kinase inh: 52.5; PTPN22 act: inactive; HIV Rev-RRE inh: inactive; EphB4 antag: inactive

What do the screens show for `Cc1ccc(Nc2cc(C)nn2-c2nc(C)cc(=O)[nH]2)cc1`?
Plk1 PBD FP: inactive; PTPN22 inh 2: 25.5; PLK1 kinase inh: inactive; PTPN22 act: inactive; HIV Rev-RRE inh: inactive; EphB4 antag: inactive

How did COc1cc2c(cc1OC)CN(C(=O)COc1ccc(C#N)cc1)CC2 do in these assays?
Plk1 PBD FP: inactive; PTPN22 inh 2: inactive; PLK1 kinase inh: inactive; PTPN22 act: inactive; HIV Rev-RRE inh: inactive; EphB4 antag: inactive

How did O=C(c1cn(-c2ccccc2)nc1-c1ccncc1)n1nnc2ccccc21 do in these assays?
Plk1 PBD FP: inactive; PTPN22 inh 2: inactive; PLK1 kinase inh: inactive; PTPN22 act: inactive; HIV Rev-RRE inh: inactive; EphB4 antag: inactive

How did CN(C)/C=C/C(=O)c1ccc(F)cc1 do in these assays?
Plk1 PBD FP: inactive; PTPN22 inh 2: 26.2; PLK1 kinase inh: inactive; PTPN22 act: inactive; HIV Rev-RRE inh: inactive; EphB4 antag: inactive

Results for C=CCOc1ccc(C2C(C(=O)c3cccs3)=C(O)C(=O)N2c2nnc(C)s2)cc1 (stereo not given) ?
Plk1 PBD FP: inactive; PTPN22 inh 2: inactive; PLK1 kinase inh: inactive; PTPN22 act: inactive; HIV Rev-RRE inh: 102.1[fluorescence artefact?]; EphB4 antag: inactive

Results for O=C(NCCN1CCN(c2ccccc2)CC1)C1CCN(S(=O)(=O)N2CCOCC2)CC1 ?
Plk1 PBD FP: inactive; PTPN22 inh 2: inactive; PLK1 kinase inh: 56.0; PTPN22 act: inactive; HIV Rev-RRE inh: inactive; EphB4 antag: inactive

Results for Cn1c(=O)oc2cc(S(=O)(=O)Nc3ccc4c(c3)OCCO4)ccc21 ?
Plk1 PBD FP: inactive; PTPN22 inh 2: inactive; PLK1 kinase inh: inactive; PTPN22 act: inactive; HIV Rev-RRE inh: 38; EphB4 antag: inactive

What do the screens show for `CCCNC(=O)c1oc2ccc3c(c2c1C)C(=O)CC(C)(C)O3`?
Plk1 PBD FP: inactive; PTPN22 inh 2: inactive; PLK1 kinase inh: inactive; PTPN22 act: inactive; HIV Rev-RRE inh: inactive; EphB4 antag: inactive

Results for CN(C)c1ccc(P(=O)(OCc2ccccc2)C(O)c2ccncc2)cc1 (stereo not given) ?
Plk1 PBD FP: inactive; PTPN22 inh 2: inactive; PLK1 kinase inh: inactive; PTPN22 act: inactive; HIV Rev-RRE inh: inactive; EphB4 antag: inactive

How did O=C(CSc1nc(-c2ccco2)cc(C(F)(F)F)n1)NC1CCCC1 do in these assays?
Plk1 PBD FP: inactive; PLK1 kinase inh: 68.5; HIV Rev-RRE inh: inactive; EphB4 antag: inactive

How did c1ccc(-c2ccc(C3=Nn4c(nnc4-c4cc(-c5ccccc5)n[nH]4)SC3)cc2)cc1 do in these assays?
Plk1 PBD FP: inactive; PTPN22 inh 2: 42.2; PLK1 kinase inh: inactive; PTPN22 act: inactive; HIV Rev-RRE inh: inactive; EphB4 antag: inactive

How did COc1ccc(C2C(C(C)=O)=C(O)C(=O)N2c2cccnc2)cc1OC (stereo not given) do in these assays?
Plk1 PBD FP: inactive; PTPN22 inh 2: inactive; PLK1 kinase inh: inactive; PTPN22 act: inactive; HIV Rev-RRE inh: inactive; EphB4 antag: inactive

How did COCCn1c(SCC(=O)c2ccc(Cl)cc2)nnc1C(C)C do in these assays?
Plk1 PBD FP: inactive; PTPN22 inh 2: inactive; PLK1 kinase inh: inactive; PTPN22 act: inactive; HIV Rev-RRE inh: inactive; EphB4 antag: inactive

What do the screens show for `COc1ccc(-c2cn(/N=C/c3ccc(Cl)cc3Cl)c(N)n2)cc1`?
Plk1 PBD FP: inactive; PTPN22 inh 2: inactive; PLK1 kinase inh: 61.2; PTPN22 act: inactive; HIV Rev-RRE inh: inactive; EphB4 antag: inactive

Results for NC(=O)c1cc2cc(Cl)ccc2oc1=O ?
Plk1 PBD FP: inactive; PTPN22 inh 2: inactive; PLK1 kinase inh: inactive; PTPN22 act: inactive; HIV Rev-RRE inh: inactive; EphB4 antag: inactive
